Test results from ChEMBL document CHEMBL1150393, “Evaluation of radiolabeled (hetero)aromatic analogues of N-(2-diethylaminoethyl)-4-iodobenzamide for imaging and targeted radionuclide therapy of melanoma” (J Med Chem, 2008).
One block for each molecule: values may come before it.

Tests used:
[1] = Binding affinity to melanin in water; set-up: concentration or dose not given beside the values; settings: tested as the 125I-labelled form
[2] = Binding affinity to melanin in phosphate buffer solution; set-up: concentration or dose not given beside the values; settings: tested as the 125I-labelled form
[3] = Biodistribution in gall bladder of C57BL/6 mouse bearing mouse B16-F0 cells at 0.74 to 0.92 MBq, iv after 3 hrs; format: ADME, organism-based; settings: in vivo
Outline: (§1)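 Male C57BL6 mice with s.c. left-flank B16-F0 melanoma (5 × 10⁵ cells in PBS). Two mice per time point frozen in liquid nitrogen after CO₂ sacrifice. Eight 40 µm whole-body cryosections per mouse read by multiwire proportional counter. cpm/mm² converted to kBq/g and expressed as %ID/g.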

[4] = Partition coefficient, log P in phosphate buffer solution at pH 7.4; format: physicochemical
Outline: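 Shake-flask partition: 50 µM [¹²⁵I]-labelled compound in phosphate buffer pH 7.4 was mixed with 2 mL n-octanol. Each phase was γ-counted, P was taken as the octanol/buffer activity ratio, and log P was reported.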

[5] = Drug excretion in mouse B16-F0 cells bearing C57BL/6 mouse urine at 0.74 to 0.92 MBq, iv after 72 hrs; format: ADME, organism-based; settings: in vivo
Outline: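 Urine was collected from two B16-F0 tumour-bearing C57BL6 mice for up to 72 h after iv tail-vein injection of the [¹²⁵I]-labelled compound (0.1 µmol). Samples were counted to give cumulative urinary excretion as %ID.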

[6] = Biodistribution in tumor of C57BL/6 mouse bearing mouse B16-F0 cells at 0.74 to 0.92 MBq, iv after 1 hr; format: ADME, organism-based, Neoplasm; settings: in vivo
Outline: (§2)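 [¹²⁵I]-labelled compound given iv by tail vein (0.1 µmol per mouse) to male C57BL6 mice bearing s.c. B16-F0 flank tumours (5 × 10⁵ cells in PBS). Two mice per time point were killed by CO₂, frozen in liquid nitrogen and cut into 40 µm cryosections, eight slices per mouse. Slice radioactivity was read on a multiwire proportional counter, converted to kBq/g and reported as %ID/g.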

[7] = Biodistribution in tumor of C57BL/6 mouse bearing mouse B16-F0 cells at 0.74 to 0.92 MBq, iv after 3 hrs; format: ADME, organism-based, Neoplasm; settings: in vivo; outline: as §2
[8] = Biodistribution in tumor of C57BL/6 mouse bearing mouse B16-F0 cells at 0.74 to 0.92 MBq, iv after 6 hrs; format: ADME, organism-based, Neoplasm; settings: in vivo; outline: as §2
[9] = Biodistribution in tumor of C57BL/6 mouse bearing mouse B16-F0 cells at 0.74 to 0.92 MBq, iv after 24 hrs; format: ADME, organism-based, Neoplasm; settings: in vivo; outline: as §2
[10] = Biodistribution in tumor of C57BL/6 mouse bearing mouse B16-F0 cells at 0.74 to 0.92 MBq, iv after 72 hrs; format: ADME, organism-based, Neoplasm; settings: in vivo; outline: as §2
[11] = Ratio of drug level in tumor to liver of C57BL/6 mouse bearing mouse B16-F0 cells at 0.74 to 0.92 MBq, iv after 1 hr; format: ADME, organism-based; settings: in vivo
Outline: (§3)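 Tumour and organ radioactive concentrations came from whole-body cryosection counting (40 µm slices, eight per mouse, two mice per time) after tail-vein injection of the [¹²⁵I]-labelled compound (0.1 µmol) into male C57BL6 mice bearing s.c. B16-F0 melanoma. Each value is the ratio of the tumour concentration to the organ concentration.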

[12] = Ratio of drug level in tumor to liver of C57BL/6 mouse bearing mouse B16-F0 cells at 0.74 to 0.92 MBq, iv after 3 hrs; format: ADME, organism-based; settings: in vivo; outline: as §3
[13] = Ratio of drug level in tumor to lung of C57BL/6 mouse bearing mouse B16-F0 cells at 0.74 to 0.92 MBq, iv after 1 hr; format: ADME, organism-based; settings: in vivo; outline: as §3
[14] = Ratio of drug level in tumor to brain of C57BL/6 mouse bearing mouse B16-F0 cells at 0.74 to 0.92 MBq, iv after 1 hr; format: ADME, organism-based; settings: in vivo; outline: as §3
Brain = test: Biodistribution in brain of C57BL/6 mouse bearing mouse B16-F0 cells at 0.74 to 0.92 MBq, iv after 1 hr; format: ADME, organism-based; settings: in vivo; outline: as §1
[15] = Biodistribution in intestinal content of C57BL/6 mouse bearing mouse B16-F0 cells at 0.74 to 0.92 MBq, iv after 1 hr; format: ADME, organism-based; settings: in vivo; outline: as §1
[16] = Biodistribution in intestinal content of C57BL/6 mouse bearing mouse B16-F0 cells at 0.74 to 0.92 MBq, iv after 3 hrs; format: ADME, organism-based; settings: in vivo; outline: as §1
[17] = Biodistribution in intestinal content of C57BL/6 mouse bearing mouse B16-F0 cells at 0.74 to 0.92 MBq, iv after 6 hrs; format: ADME, organism-based; settings: in vivo; outline: as §1
[18] = Biodistribution in Stomach content of C57BL/6 mouse bearing mouse B16-F0 cells at 0.74 to 0.92 MBq, iv after 1 hr; format: ADME, organism-based; settings: in vivo; outline: as §1
[19] = Biodistribution in Stomach content of C57BL/6 mouse bearing mouse B16-F0 cells at 0.74 to 0.92 MBq, iv after 3 hrs; format: ADME, organism-based; settings: in vivo; outline: as §1
[20] = Biodistribution in Stomach content of C57BL/6 mouse bearing mouse B16-F0 cells at 0.74 to 0.92 MBq, iv after 6 hrs; format: ADME, organism-based; settings: in vivo; outline: as §1
Liver [21] = test: Biodistribution in liver of C57BL/6 mouse bearing mouse B16-F0 cells at 0.74 to 0.92 MBq, iv after 1 hr; format: ADME, organism-based; settings: in vivo; outline: as §1
Liver [22] = test: Biodistribution in liver of C57BL/6 mouse bearing mouse B16-F0 cells at 0.74 to 0.92 MBq, iv after 3 hrs; format: ADME, organism-based; settings: in vivo; outline: as §1
Muscle tissue = test: Biodistribution in muscle of C57BL/6 mouse bearing mouse B16-F0 cells at 0.74 to 0.92 MBq, iv after 1 hr; format: ADME, organism-based; settings: in vivo; outline: as §1
Lung = test: Biodistribution in lung of C57BL/6 mouse bearing mouse B16-F0 cells at 0.74 to 0.92 MBq, iv after 1 hr; format: ADME, organism-based; settings: in vivo; outline: as §1
Spleen = test: Biodistribution in spleen of C57BL/6 mouse bearing mouse B16-F0 cells at 0.74 to 0.92 MBq, iv after 1 hr; format: ADME, organism-based; settings: in vivo; outline: as §2
Kidney = test: Biodistribution in kidney of C57BL/6 mouse bearing mouse B16-F0 cells at 0.74 to 0.92 MBq, iv after 1 hr; format: ADME, organism-based; settings: in vivo; outline: as §1
Blood = test: Biodistribution in blood of C57BL/6 mouse bearing mouse B16-F0 cells at 0.74 to 0.92 MBq, iv after 1 hr; format: ADME, organism-based; settings: in vivo; outline: as §1
Thyroid gland [23] = test: Biodistribution in thyroid of C57BL/6 mouse bearing mouse B16-F0 cells at 0.74 to 0.92 MBq, iv after 1 hr; format: ADME, organism-based; settings: in vivo; outline: as §2
Thyroid gland [24] = test: Biodistribution in thyroid of C57BL/6 mouse bearing mouse B16-F0 cells at 0.74 to 0.92 MBq, iv after 3 hrs; format: ADME, organism-based; settings: in vivo; outline: as §2
Thyroid gland [25] = test: Biodistribution in thyroid of C57BL/6 mouse bearing mouse B16-F0 cells at 0.74 to 0.92 MBq, iv after 6 hrs; format: ADME, organism-based; settings: in vivo; outline: as §2
Thyroid gland [26] = test: Biodistribution in thyroid of C57BL/6 mouse bearing mouse B16-F0 cells at 0.74 to 0.92 MBq, iv after 24 hrs; format: ADME, organism-based; settings: in vivo; outline: as §2
[27] = Biodistribution in uvea of C57BL/6 mouse bearing mouse B16-F0 cells at 0.74 to 0.92 MBq, iv after 1 hr; format: ADME, organism-based, Uveal tract; settings: in vivo; outline: as §2
[28] = Biodistribution in uvea of C57BL/6 mouse bearing mouse B16-F0 cells at 0.74 to 0.92 MBq, iv after 3 hrs; format: ADME, organism-based, Uveal tract; settings: in vivo; outline: as §2
[29] = Biodistribution in uvea of C57BL/6 mouse bearing mouse B16-F0 cells at 0.74 to 0.92 MBq, iv after 6 hrs; format: ADME, organism-based, Uveal tract; settings: in vivo; outline: as §2
[30] = Biodistribution in uvea of C57BL/6 mouse bearing mouse B16-F0 cells at 0.74 to 0.92 MBq, iv after 24 hrs; format: ADME, organism-based, Uveal tract; settings: in vivo; outline: as §2
[31] = Biodistribution in uvea of C57BL/6 mouse bearing mouse B16-F0 cells at 0.74 to 0.92 MBq, iv after 72 hrs; format: ADME, organism-based, Uveal tract; settings: in vivo; outline: as §2

- Activity [1]: 67.4%
- Activity [2]: 47.3%
SMILES: CCN(CC)CCNC(=O)c1cnc2cc(I)ccc2n1

- Activity [1]: 87%
- Activity [2]: 45.2%
SMILES: CCN(CC)CCNC(=O)c1cc2c(I)cccc2cn1

More lines, now with the values behind:

SMILES: CCN(CC)CCNC(=O)c1cn2cc(I)ccc2n1
- Activity [1]: 75.3%
- Activity [2]: 11.6%

SMILES: CCN(CC)CCNC(=O)c1cc2c([125I])cccc2s1.Cl
- Drug uptake [3]: 65.56 % ID/g
- logD [4]: 1.54
- Activity [5]: 52.6%
- Drug uptake [6]: 12.5 % ID/g
- Drug uptake [7]: 10 % ID/g
- Drug uptake [8]: 8.7 % ID/g
- Drug uptake [9]: 7.3 % ID/g
- Drug uptake [10]: 1.7 % ID/g
- Ratio [11]: 5.64
- Ratio [12]: 7.98
- Ratio [13]: 3.38
- Ratio [14]: 15.4
- Drug uptake (Brain): 0.81 % ID/g
- Drug uptake [15]: 71.13 % ID/g
- Drug uptake [16]: 73.02 % ID/g
- Drug uptake [17]: 37.7 % ID/g
- Drug uptake [18]: 20 % ID/g
- Drug uptake [19]: 5.93 % ID/g
- Drug uptake [20]: 18.77 % ID/g
- Drug uptake (Liver [21]): 2.21 % ID/g
- Drug uptake (Liver [22]): 1.25 % ID/g
- Drug uptake (Muscle tissue): 0.77 % ID/g
- Drug uptake (Lung): 3.69 % ID/g
- Drug uptake (Spleen): 3.88 % ID/g
- Drug uptake (Kidney): 5.61 % ID/g
- Drug uptake (Blood): 1.37 % ID/g
- Drug uptake (Thyroid gland [23]): 24.03 % ID/g
- Drug uptake (Thyroid gland [24]): 67.21 % ID/g
- Drug uptake (Thyroid gland [25]): 139.12 % ID/g
- Drug uptake (Thyroid gland [26]): 79.82 % ID/g
- Drug uptake [27]: 16.09 % ID/g
- Drug uptake [28]: 19.51 % ID/g
- Drug uptake [29]: 16.29 % ID/g
- Drug uptake [30]: 11.06 % ID/g
- Drug uptake [31]: 9.22 % ID/g

SMILES: CCN(CC)CCNC(=O)c1ccc2cncc(I)c2n1
- Activity [1]: 44.8%
- Activity [2]: 35.3%

SMILES: CCN(CC)CCNC(=O)c1nc2cc(I)ccc2[nH]1
- Activity [1]: 84.5%
- Activity [2]: 47.1%

SMILES: CCN(CC)CCNC(=O)c1ccc(I)cc1
- Activity [5]: 83.1%
- Drug uptake [7]: 9.1 % ID/g
- Drug uptake [8]: 7.7 % ID/g
- Drug uptake [9]: 3.7 % ID/g
- Drug uptake [10]: 0.8 % ID/g
